In assay [1] the test system is Astrocyte. Nature of the assay: Neuroprotective activity against glutamate-induced GSH depletion in rat astrocytes assessed as GSH level at 25 uM measured per gram of protein by spectrofluorimetry (RVb = 9.08 +/- 0.9 […]). The class given is functional.
The target in assay [2] is Sigma non-opioid intracellular receptor 1 (Cavia porcellus, UniProt Q60492). The assay can be described thus: Displacement of [3H](+)-pentazocine from guinea pig sigma1 opioid receptor by liquid scintillation counting. Background: In a radioligand displacement assay an active substance lowers the binding of a labelled ligand.
Sequence of Sigma non-opioid intracellular receptor 1 (Q60492 whole entry): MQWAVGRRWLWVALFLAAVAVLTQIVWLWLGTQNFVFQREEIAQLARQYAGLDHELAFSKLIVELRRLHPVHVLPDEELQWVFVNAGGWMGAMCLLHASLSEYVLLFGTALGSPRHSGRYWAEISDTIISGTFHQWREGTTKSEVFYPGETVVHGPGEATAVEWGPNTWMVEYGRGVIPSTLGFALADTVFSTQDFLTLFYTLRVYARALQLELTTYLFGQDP
The nature of assay [3]: Neuroprotective activity against glutamate-induced transglutaminase-2 expression albino rat astrocytes assessed as reduction in transglutaminase level at 25 uM by immunoblotting. In kind it is functional, cell-based. The settings on record: Astrocyte. In short, it runs like this: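 Primary rat neocortical astroglial cultures at 14 DIV, about 90-95% GFAP-positive. Exposed for 24 h to ligand at 25 μM, with or without glutamate at 500 μM. TG2 expression was measured by immunoblot with densitometry and compared against control and glutamate-alone cultures.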
Background: In western blotting, separated proteins are transferred to a membrane and probed.

For assay [4], the system named is Astrocyte. The assay can be described thus: Neuroprotective activity against glutamate-induced ROS production in albino rat astrocytes assessed as dichlorofluresceine produced per gram of protein per 30 mins at 25 uM by spectrofluorimetry (RVb = 4.45 +/- 0.51 nmol). In kind it is functional.
Assay [5] is described as follows: (§1) Displacement of [3H]-DTG from sigma2 opioid receptor by liquid scintillation counting. On the set-up: species or system Cavia porcellus.
Assay [6] concerns Rattus norvegicus. Nature of the assay: Analgesic activity in Sprague-Dawley rat assessed as reduction in (-)-U50,488H-induced tail flick latency at 1 mg/kg, sc pretreated 30 mins prior to (-)-U50,488H challenge. In kind it is functional, organism-based. More on the design: dose 1 mg/kg. In a few lines: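 Rat tail-flick test. Ligand given systemically at 1 mg/kg sc as a pretreatment before a KOP agonist. Tail-flick latency was followed over the observation period, with basal latency also recorded.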
For orientation: In hot-plate and tail-flick tests a longer latency is read as antinociception.

Assay [7] is filed under the species Cavia porcellus. Described as §1.

The source made the active and inactive calls. The rule behind the calls is not given here.

With `COC(=O)[C@]1(c2ccc(C)cc2)C[C@@H]1CN1CCC(O)(c2ccccc2)CC1`, the Activity in assay [1] is 13.44 nmol; in assay [4] it was 3.05 nmol. In addition, the Ki (commonly a dissociation constant, usually derived from enzyme kinetics or from competition with a known ligand) worked out at 1.9 nM in assay [2] and 50.2 nM in assay [5]. In addition, the outcome in assay [3] was Active.
For `COC(=O)[C@@]1(c2ccc(C)cc2)C[C@H]1CN1CCC(O)(c2ccccc2)CC1`, the Activity in assay [1] worked out at 14.87 nmol; in assay [4] it was 3.67 nmol; in assay [7], 103 nM. Also, the Ki in assay [2] came to 13 nM. In assay [3], the result was inactive. For the same compound, in assay [6], the result was Active.
`COC(=O)C1(c2ccc(C)cc2)CC1CN1CCC(O)(c2ccccc2)CC1` (racemic): the figures for the Activity in assay [1] and in assay [4] were 8.05 nmol and 5.51 nmol, respectively. For the same compound, the Ki in assay [2] is 1.8 nM; in assay [5], 20.8 nM. Further, the outcome in assay [3] was inactive.
`CC(C)=CCN1CC[C@]2(C)c3cc(O)ccc3C[C@H]1[C@H]2C` [(+)-PENTAZOCINE]: the Activity in assay [1] was found to be 14.15 nmol; in assay [4], 3.46 nmol. In addition, in assay [3], the outcome was Active.
Regarding `CC[C@H]1C[C@H]2C[C@H]3c4[nH]c5ccc(OC)cc5c4CCN(C2)[C@@H]13` [IBOGAINE], the results for the Activity in assay [1] and in assay [4] were 7.95 nmol and 5.82 nmol, respectively. In addition, the outcome in assay [3] was inactive.

The values are drawn from ChEMBL document CHEMBL1212928, “Synthesis and resolution of cis-(+/-)-methyl (1R,2S/1S,2R)-2-[(4-hydroxy-4-phenylpiperidin-1-yl)methyl]-1-(4-methylphenyl)cyclopropanecarboxylate [(+/-)-PPCC)]: new sigma receptor ligands with neuroprotective effect” (J Med Chem, 2010).
